Assay results from ChEMBL document CHEMBL1124816, “Effect of structure on potency and selectivity in 2,6-disubstituted 4-(2-arylethenyl)phenol lipoxygenase inhibitors” (J Med Chem, 1990).
pIC50: −log10 of the molar value.

Columns and labels:
[1] = Inhibition of human platelet Prostaglandin G/H synthase at the concentration of 10 uM
In short: (§1)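 CO activity measured in human platelets. Percent inhibition at a single test concentration is compared with untreated control, with significance by ANOVA and Tukey's multiple comparisons test (p < 0.05).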

[2] = target: T1, Polyunsaturated fatty acid 5-lipoxygenase (Homo sapiens) (UniProt P09917); assay: Inhibition of lipoxygenase at the concentration of 0.1 uM
T1 sequence (whole entry): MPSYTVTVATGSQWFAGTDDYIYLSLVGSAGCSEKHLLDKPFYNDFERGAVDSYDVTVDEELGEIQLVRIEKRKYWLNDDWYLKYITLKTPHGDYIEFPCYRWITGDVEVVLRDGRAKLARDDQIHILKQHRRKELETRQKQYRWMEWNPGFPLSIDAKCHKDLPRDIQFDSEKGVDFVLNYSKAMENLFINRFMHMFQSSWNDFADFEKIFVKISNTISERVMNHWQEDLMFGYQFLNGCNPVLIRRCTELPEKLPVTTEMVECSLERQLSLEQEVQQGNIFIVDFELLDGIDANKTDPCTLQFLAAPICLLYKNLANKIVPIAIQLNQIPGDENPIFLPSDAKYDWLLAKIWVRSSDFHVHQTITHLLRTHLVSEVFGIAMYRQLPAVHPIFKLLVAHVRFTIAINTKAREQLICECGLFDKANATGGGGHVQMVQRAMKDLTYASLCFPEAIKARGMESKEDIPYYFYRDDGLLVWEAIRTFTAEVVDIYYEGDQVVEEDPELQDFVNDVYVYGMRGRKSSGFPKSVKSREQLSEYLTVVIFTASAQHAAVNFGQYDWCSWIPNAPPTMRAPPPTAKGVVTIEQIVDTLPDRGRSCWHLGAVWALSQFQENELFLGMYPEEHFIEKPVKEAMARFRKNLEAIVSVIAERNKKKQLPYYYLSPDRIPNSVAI
In short: (§2)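 5-LO activity measured in human peripheral blood leukocytes. Percent inhibition at a single test concentration is compared with untreated control, with significance by ANOVA and Tukey's multiple comparisons test (p < 0.05).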

[3] = target: T1, Polyunsaturated fatty acid 5-lipoxygenase (Homo sapiens); assay: Inhibition of lipoxygenase at the concentration of 1 uM; in short: as §2
Cyclooxygenase [4] = target: T2, Cyclooxygenase (Homo sapiens, UniProt P35354+P23219); assay: Inhibition of human platelet Prostaglandin G/H synthase
Cyclooxygenase [5] = target: T2, Cyclooxygenase; assay: Inhibition of human platelet Prostaglandin G/H synthase at the concentration of 1 uM; in short: as §1
[6] = target: T3, Polyunsaturated fatty acid 5-lipoxygenase (Homo sapiens, UniProt P09917); assay: Inhibition of human neutrophil 5-lipoxygenase
T3 sequence (P09917 whole entry): T1 sequence (whole entry)

[7] = target: T1, Polyunsaturated fatty acid 5-lipoxygenase (Homo sapiens); assay: Inhibition of human neutrophil 5-lipoxygenase at the concentration of 1 uM; in short: as §2
[8] = target: T1, Polyunsaturated fatty acid 5-lipoxygenase (Homo sapiens); assay: Inhibition of human neutrophil 5-lipoxygenase at the concentration of 0.1 uM; in short: as §2

inhibition [1] [%]	inhibition [2] [%]	inhibition [3] [%]	IC50 (Cyclooxygenase [4])	inhibition (Cyclooxygenase [5]) [%]	pIC50 [6]	inhibition [7] [%]	inhibition [8] [%]	Structure (SMILES)
72	14	94	< 1 µM	76	> 6.00			Cc1cc(/C=C/c2ccccc2C(F)(F)F)cc(C)c1O
			0.19 µM		> 6.00	90	27	CCCOc1ccc(/C=C/c2cc(C)c(O)c(C)c2)cc1
91	26	94	< 1 µM	84	> 6.00			Cc1cc(/C=C/c2ccccc2Br)cc(C)c1O
5			> 10 µM	0	< 6.00	0		COc1ccc(/C=C/c2cc(C(C)(C)C)c(O)c(C(C)(C)C)c2)cc1
80			< 10 µM	29	< 6.00	44		Cc1cc(CCC(=O)c2ccc(F)cc2)cc(C)c1O
	25	100	0.71 µM		> 6.00			Cc1cc(/C=C/c2ccc(F)cc2F)cc(C)c1O
	27	94			> 6.00			Cc1cc(/C=C/c2cccc3ccccc23)cc(C)c1O
7			> 10 µM	0	< 6.00	5		Cc1cc(Cc2cccnc2)cc(C)c1O
90			< 1 µM	60	< 6.00	1		Cc1cc(C(=O)c2cccs2)cc(C)c1O
82		0	< 10 µM	25	< 6.00			Cc1cc(C(=O)/C=C/c2cccs2)cc(C)c1O
97			< 10 µM	42	> 6.00	89	31	COc1cc(/C=C/c2cccs2)cc(F)c1O
84			< 10 µM	18	> 6.00	71	13	COc1ccc(/C=C/c2cc(C(C)C)c(O)c(C(C)C)c2)cc1
0		0	> 10 µM	0	< 6.00			Cc1cc(/C=C/c2ccc(C(=O)O)cc2)cc(C)c1O
			2.5 µM		> 6.00	82	29	Cc1cc(/C=C/c2ccccn2)cc(C)c1O
66	16	61	< 10 µM	37	> 6.00			Cc1cc(/C=C/c2ccc3ccccc3c2)cc(C)c1O
			0.51 µM		6.23			CCc1ccc(/C=C/c2cc(C)c(O)c(C)c2)cc1
17	1	51	> 10 µM	0	6.00			Cc1cc(/C=C/c2ccncc2)cc(C)c1O
73	21	91	< 10 µM	35	> 6.00			CCc1cc(/C=C/c2ccc(C)cc2)cc(CC)c1O
67			< 10 µM	32	~6.00	53	7	CCCCOc1ccc(/C=C/c2cc(C)c(O)c(C)c2)cc1
			1.3 µM		6.62			Cc1ccc(C)c(/C=C/c2cc(C)c(O)c(C)c2)c1
			1.3 µM		> 6.00	92	32	Cc1cc(/C=C/c2ccc(Cl)s2)cc(C)c1O
			0.78 µM		> 6.00	87	26	Cc1ccc(/C=C/c2cc(C)c(O)c(C)c2)s1
0		1	> 10 µM	0	< 6.00			Cc1cc(/C=C2\CCOC2=O)cc(C)c1O

inhibition [1] [%]	inhibition [2] [%]	inhibition [3] [%]	IC50 (Cyclooxygenase [4])	inhibition (Cyclooxygenase [5]) [%]	pIC50 [6]	inhibition [7] [%]	inhibition [8] [%]	Structure (SMILES)
			0.63 µM		6.37			C/C(=C\c1cc(C)c(O)c(C)c1)c1ccc(F)cc1
			0.23 µM		> 6.00	93	29	Cc1cc(/C=C/c2cccs2)cc(Cl)c1O
		0	10 µM		< 6.00			Cc1ccc(/C=C/c2cc(C(C)(C)C)c(O)c(C(C)(C)C)c2)cc1
			0.73 µM		7.19			C=CCc1cc(/C=C/c2cccs2)cc(C)c1O
			< 10 µM		6.70			CC(C)c1cc(/C=C/c2cccnc2)cc(C(C)C)c1O
0		0	> 10 µM	0	< 6.00			Cc1cc(/C=C/c2cccc(C(=O)O)c2)cc(C)c1O
			1.1 µM		7.00			COc1ccccc1/C=C/c1cc(C)c(O)c(C)c1
92			~ 1 uM	45	> 6.00	95	18	Cc1cc(/C=C/c2ccccc2OCc2ccccc2)cc(C)c1O
			4.2 µM		7.00			Cc1cc(/C=C/c2ccccc2)cc(C)c1O
74		40	< 10 µM	12	< 6.00			CC(C)c1cc(/C=C/c2ccc(F)cc2)cc(C(C)C)c1O
96			< 10 µM	39	~7.00	89	52	CCc1cc(/C=C/c2cccs2)cc(CC)c1O
			0.75 µM		6.77			Cc1cc(/C=C/c2ccc(Cl)cc2)cc(C)c1O
74	6	81	1 µM	50	> 6.00			Cc1cc(/C=C/c2cc(F)cc(F)c2)cc(C)c1O
95			< 1 µM	72	> 6.00	90	18	Cc1cc(/C=C/c2cccs2)cc(F)c1O
82		22	< 10 µM	37	< 6.00			Cc1cc(/C=C/C(=O)c2cccs2)cc(C)c1O
	24	18	0.61 µM		< 6.00			CC(C)(C)c1cc(/C=C/c2ccc(F)cc2)cc(C(C)(C)C)c1O
71		33	< 10 µM	43	< 6.00			Cc1cc(/C=C/C(=O)c2ccc(F)cc2)cc(C)c1O
			< 1 µM		> 6.00	94	14	CC(C)c1cc(/C=C/c2cccs2)cc(C(C)C)c1O
80			< 10 µM	33	> 6.00	90	15	CCc1cc(/C=C/c2ccc(OC)cc2)cc(CC)c1O
			11 µM		6.43			Cc1cc(/C=C/c2cccnc2)cc(C)c1O
	11	30	1.4 µM		< 6.00			Cc1cc(/C=C/c2ccc(C(C)C)cc2)cc(C)c1O
86			< 10 µM	1	~7.00	93	52	COc1cc(/C=C/c2cccs2)cc(OC)c1O

Structure (SMILES)	inhibition [1] [%]	inhibition [2] [%]	inhibition [3] [%]	IC50 (Cyclooxygenase [4])	inhibition (Cyclooxygenase [5]) [%]	pIC50 [6]	inhibition [7] [%]	inhibition [8] [%]
CC(C)(C)c1cc(/C=C/c2cccs2)cc(C(C)(C)C)c1O				0.034 µM		5.92		
Cc1cc(CCc2ccc(F)cc2)cc(C)c1O			44	0.3 µM		< 6.00		
CC(C)(C)c1cc(C(=O)c2cccs2)cc(C(C)(C)C)c1O [PRIFELONE]				0.0057 µM		5.32		
Cc1cc(/C=C/c2csc3ccccc23)cc(C)c1O		13	87	0.4 µM		> 6.00		
Cc1cc(CCc2cccs2)cc(C)c1O				0.11 µM		> 6.00	67	11
CC(C)(C)c1cc(/C=C2\CCOC2=O)cc(C(C)(C)C)c1O				0.11 µM				
